Measured values of several laboratories.
Protocols differ between the studies behind these lines.
C3AR1: C3a anaphylatoxin chemotactic receptor (C3AR1, Homo sapiens, UniProt Q16581)
BCHE: Cholinesterase (BCHE, Equus caballus, UniProt P81908)

Structure (SMILES)	target	test	measurement	result
CC(C)C[C@H](NC(=O)[C@@H](N)[C@@H](C)O)C(=O)N[C@@H](CCC(N)=O)C(=O)N1CCC[C@H]1C(=O)N1CCC[C@H]1C(=O)N[C@@H](C)C(=O)N[C@@H](CO)C(=O)N[C@@H](CO)C(=O)N[C@@H](CCCNC(=N)N)C(=O)N[C@H](CCCNC(=N)N)C(=O)N[C@@H](CCCNC(=N)N)C(=O)N[C@@H](Cc1c[nH]cn1)C(=O)N[C@@H](Cc1ccccc1)C(=O)N[C@@H](Cc1c[nH]cn1)C(=O)N[C@@H](Cc1c[nH]cn1)C(=O)N[C@@H](C)C(=O)N[C@@H](CC(C)C)C(=O)N1CCC[C@H]1C(=O)N1CCC[C@H]1C(=O)N[C@@H](C)C(=O)N[C@@H](CCCCNC(=N)N)C(=O)O	C3AR1	G protein activation, agonist, BRET	EC50	0.259 µM
O=C(O)C(/C=C/c1ccc(Cl)cc1)=N\Nc1nc(-c2ccccc2)cs1	BCHE	enzyme activity, inhibitor	IC50	2.03 µM
COc1cc2c(cc1OC)CN(CCc1ccc(NC(=O)c3cccc4c(=O)c5cccc(OC)c5[nH]c34)cc1)CC2	D(1A) dopamine receptor (DRD1, Homo sapiens, UniProt P21728)	cell-free assay	Ki	> 10 µM
CC(C)(C)OC(=O)NC1CCCN(C(=O)/C=C/c2ccc(Cl)cc2)C1 (stereo not shown)	BCHE	enzyme activity, inhibitor, Ellman	IC50	> 50 µM
CC(C)C[C@H](NC(=O)[C@@H](N)[C@@H](C)O)C(=O)N[C@@H](CCC(N)=O)C(=O)N1CCC[C@H]1C(=O)N1CCC[C@H]1C(=O)N[C@@H](C)C(=O)N[C@@H](CO)C(=O)N[C@@H](CO)C(=O)N[C@@H](CCCNC(=N)N)C(=O)N[C@H](CCCNC(=N)N)C(=O)N[C@@H](CCCNC(=N)N)C(=O)N[C@@H](Cc1c[nH]cn1)C(=O)N[C@@H](Cc1ccccc1)C(=O)N[C@@H](Cc1c[nH]cn1)C(=O)N[C@@H](Cc1c[nH]cn1)C(=O)N[C@@H](C)C(=O)N[C@@H](CC(C)C)C(=O)N1CCC[C@H]1C(=O)N1CCC[C@H]1C(=O)NCC(=O)N[C@@H](CCCNC(=N)N)C(=O)O	C3AR1	β-arrestin recruitment, agonist	EC50	0.097 µM
COc1ccc(-c2csc(N/N=C(/C=C/c3c(Cl)cccc3Cl)C(=O)O)n2)cc1	BCHE	enzyme activity, inhibitor	IC50	5.01 µM
COc1cc(CCC(=O)N2CCC(Cc3ccccc3)CC2)ccc1OC(=O)N(C)C	BCHE	enzyme activity, inhibitor, Ellman	IC50	1.3 µM
O=C(N1CCC2(CC1)C[C@@H](CN1CCCCS1(=O)=O)CCO2)C1(c2ccccc2)CCCC1	DHX58 (Homo sapiens, UniProt Q96C10)	ATPase activity, inhibitor	IC50	> 50 µM
CCN(C)C(=O)Oc1ccc(/C=C/C(=O)NC2CCN(Cc3ccccc3)CC2)cc1	BCHE	enzyme activity, inhibitor, Ellman	IC50	16.3 µM
CCOc1ccc(/C=C/C(=O)N2CCCC(NC(=O)OC(C)(C)C)C2)cc1OC (stereo not shown)	BCHE	enzyme activity, inhibitor, Ellman	IC50	13.5 µM
